This is an account of results in ChEMBL document CHEMBL3616437, “Thiazole compounds with activity against Cryptococcus gattii and Cryptococcus neoformans in vitro” (Eur J Med Chem, 2015).

The subject of assay [1] is Cryptococcus gattii species complex. The assay is described as follows: Antifungal activity against Cryptococcus gattii L28/02 assessed as reduction in cell viability at 1.9 uM after 6 to 72 hrs by MTT assay. The class given is functional, Cryptococcus bacillisporus. A general note: Formazan colour is commonly taken as a measure of viable cells.
For assay [2], the system named is Cryptococcus neoformans. In words: Antifungal activity against Cryptococcus neoformans LMM820 assessed as reduction in cell viability at 0.9 uM after 6 to 72 hrs by MTT assay. The class given is functional.
Assay [3] relates to Cryptococcus gattii species complex. The assay is described as follows: Antifungal activity against Cryptococcus gattii 1913ER assessed as reduction in cell viability at 1.9 uM after 6 to 72 hrs by MTT assay. In kind it is functional, Cryptococcus bacillisporus.
Assay [4] has the same test system. In words: Antifungal activity against Cryptococcus gattii 135L/03 assessed as reduction in cell viability at 1.9 uM after 6 to 72 hrs by MTT assay. The class given is functional, Cryptococcus bacillisporus.
In assay [5] the test system is Cryptococcus neoformans. The assay is described as follows: Antifungal activity against Cryptococcus neoformans F10 assessed as reduction in cell viability at 0.9 uM after 6 to 72 hrs by MTT assay. In kind it is functional.
The test system of assay [6] is Cryptococcus bacillisporus. The assay is described as follows: Antifungal activity against Cryptococcus gattii ATCC 32608 assessed as reduction in cell viability after at 1.9 uM 6 to 72 hrs by MTT assay. The class given is functional.
For assay [7], the system named is Cryptococcus gattii species complex. In words: Antifungal activity against Cryptococcus gattii L24/01 assessed as reduction in cell viability at 1.9 uM after 6 to 72 hrs by MTT assay. In kind it is functional, Cryptococcus bacillisporus.
Assay [8] shares this test system. The assay is described as follows: Antifungal activity against Cryptococcus gattii 23/10993 assessed as reduction in cell viability at 1.9 uM after 6 to 72 hrs by MTT assay. The class given is functional, Cryptococcus bacillisporus.
The test system is the same in assay [9]. In words: Antifungal activity against Cryptococcus gattii L28/02 assessed as reduction in cell viability at 3.9 uM after 6 to 72 hrs by MTT assay. In kind it is functional, Cryptococcus bacillisporus.
In assay [10] the test system is Cryptococcus neoformans. The assay is described as follows: Antifungal activity against Cryptococcus neoformans 27JF assessed as reduction in cell viability at 3.9 uM after 6 to 72 hrs by MTT assay. The class given is functional.
Assay [11] has as its system Cryptococcus neoformans. The assay is described as follows: Antifungal activity against Cryptococcus neoformans WP assessed as reduction in cell viability at 3.9 uM after 6 to 72 hrs by MTT assay. The class given is functional.
Assay [12] has as its system Cryptococcus neoformans. In words: Antifungal activity against Cryptococcus neoformans CN31 assessed as reduction in cell viability at 3.9 uM after 6 to 72 hrs by MTT assay. The class given is functional.
For assay [13], the system named is Cryptococcus gattii species complex. In words: Antifungal activity against Cryptococcus gattii 135L/03 assessed as reduction in cell viability at 3.9 uM after 6 to 72 hrs by MTT assay. In kind it is functional, Cryptococcus bacillisporus.
Assay [14] has the same test system. The assay is described as follows: Antifungal activity against Cryptococcus gattii ICB181 assessed as reduction in cell viability at 3.9 uM after 6 to 72 hrs by MTT assay. In kind it is functional, Cryptococcus bacillisporus.
In the next assay the test system is Cryptococcus gattii. The assay is described as follows: Antifungal activity against Cryptococcus gattii ATCC 24065 assessed as reduction in cell viability at 3.9 uM after 6 to 72 hrs by MTT assay.
Assay [15] concerns Cryptococcus neoformans. The assay is described as follows: Antifungal activity against Cryptococcus neoformans 5396 assessed as reduction in cell viability at 3.9 uM after 6 to 72 hrs by MTT assay. In kind it is functional.
Assay [16] deals with Cryptococcus gattii species complex. The assay is described as follows: Antifungal activity against Cryptococcus gattii 547/OTTI-97-PI-10 assessed as reduction in cell viability at 3.9 uM after 6 to 72 hrs by MTT assay. In kind it is functional, Cryptococcus bacillisporus.
The test system of assay [17] is Cryptococcus neoformans. In words: Antifungal activity against Cryptococcus neoformans ATCC 62066 assessed as reduction in cell viability at 3.9 uM after 6 to 72 hrs by MTT assay. In kind it is functional.
In assay [18] the test system is Cryptococcus neoformans. The assay is described as follows: Antifungal activity against Cryptococcus neoformans 28JF assessed as reduction in cell viability at 3.9 uM after 6 to 72 hrs by MTT assay. In kind it is functional.
The test system of assay [19] is Cryptococcus bacillisporus. In words: Antifungal activity against Cryptococcus gattii ATCC 32608 assessed as reduction in cell viability at 3.9 uM after 6 to 72 hrs by MTT assay. The class given is functional.
A short description of assay [20]: Selectivity index, ratio of IC50 for C57BL/6 mouse peritoneal macrophages to MIC for Cryptococcus gattii ATCC 24065.
Assay [21] concerns Cryptococcus gattii species complex. In words: Antifungal activity against Cryptococcus gattii 23/10993 assessed as reduction in cell viability at 3.9 uM after 6 to 72 hrs by MTT assay. The class given is functional, Cryptococcus bacillisporus.
The test system is the same in assay [22]. In words: Antifungal activity against Cryptococcus gattii LMM818 assessed as reduction in cell viability at 3.9 uM after 6 to 72 hrs by MTT assay. In kind it is functional, Cryptococcus bacillisporus.
Assay [23] has as its system Cryptococcus neoformans. The assay is described as follows: Antifungal activity against Cryptococcus neoformans LMM820 assessed as reduction in cell viability at 3.9 uM after 6 to 72 hrs by MTT assay. In kind it is functional.
For assay [24], the system named is Cryptococcus neoformans. In words: Antifungal activity against Cryptococcus neoformans F10 assessed as reduction in cell viability at 3.9 uM after 6 to 72 hrs by MTT assay. The class given is functional.
For assay [25], the system named is Cryptococcus neoformans. The assay is described as follows: Antifungal activity against Cryptococcus neoformans ATCC 24067 assessed as reduction in cell viability at 3.9 uM after 6 to 72 hrs by MTT assay. The class given is functional.
The test system of assay [26] is Cryptococcus neoformans. In words: Antifungal activity against Cryptococcus neoformans 5396 assessed as reduction in cell viability at 1.9 uM after 6 to 72 hrs by MTT assay. In kind it is functional.
Assay [27] deals with Cryptococcus neoformans. The assay is described as follows: Antifungal activity against Cryptococcus neoformans 28JF assessed as reduction in cell viability at 1.9 uM after 6 to 72 hrs by MTT assay. In kind it is functional.
In assay [28] the test system is Cryptococcus neoformans. In words: Antifungal activity against Cryptococcus neoformans LMM820 assessed as reduction in cell viability at 1.9 uM after 6 to 72 hrs by MTT assay. The class given is functional.
Assay [29] deals with Cryptococcus gattii species complex. The assay is described as follows: Antifungal activity against Cryptococcus gattii LMM818 assessed as reduction in cell viability at 26 uM after 6 to 72 hrs by MTT assay. The class given is functional, Cryptococcus bacillisporus. The gist of the method: (§1)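 Time-kill setup: colonies from two 48 h, 35°C SDA passages were suspended in saline to 70% transmittance at 530 nm. They were then diluted to 1-5 x10^3 cells/mL in RPMI with L-glutamine buffered to pH 7.0 with 0.165 M MOPS. Plates were incubated at 35°C for 0-72 h, then MTT (5.0 mg/mL) was added for 3 h. After isopropanol, absorbance was read at 490 nm. Drug-free controls were included, results were confirmed by SDA colony counts, and assays were run in triplicate.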

For assay [30], the system named is Cryptococcus neoformans. In words: Antifungal activity against Cryptococcus neoformans ATCC 28957 assessed as reduction in cell viability at 26 uM after 6 to 72 hrs by MTT assay. In kind it is functional. The gist of the method: as §1
The subject of assay [31] is Cryptococcus gattii species complex. The assay is described as follows: Antifungal activity against Cryptococcus gattii LMM818 assessed as reduction in cell viability at 0.12 uM after 6 to 72 hrs by MTT assay. The class given is functional, Cryptococcus bacillisporus.
For assay [32], the system named is Cryptococcus neoformans. The assay is described as follows: Antifungal activity against Cryptococcus neoformans 27JF assessed as reduction in cell viability at 0.12 uM after 6 to 72 hrs by MTT assay. In kind it is functional.
In assay [33] the test system is Cryptococcus gattii species complex. In words: Antifungal activity against Cryptococcus gattii L27/01 assessed as reduction in cell viability at 0.12 uM after 6 to 72 hrs by MTT assay. In kind it is functional, Cryptococcus bacillisporus.
Assay [34] has the same test system. In words: Antifungal activity against Cryptococcus gattii 196L/03 assessed as reduction in cell viability at 0.12 uM after 6 to 72 hrs by MTT assay. In kind it is functional, Cryptococcus bacillisporus.
The test system is the same in assay [35]. The assay is described as follows: Antifungal activity against Cryptococcus gattii ICB181 assessed as reduction in cell viability at 0.12 uM after 6 to 72 hrs by MTT assay. In kind it is functional, Cryptococcus bacillisporus.
Assay [36] relates to Cryptococcus neoformans. In words: Post-antifungal activity against Cryptococcus neoformans CN31 assessed as organism required time to achieve cell population of 10^4 cells/ml at 0.05 uM treated for 1 hr by MTT assay. In kind it is functional.
Assay [37] deals with Cryptococcus neoformans. In words: Antifungal activity against Cryptococcus neoformans WP assessed as reduction in cell viability at 0.12 uM after 6 to 72 hrs by MTT assay. The class given is functional.

For the compound `COc1ccc(-c2csc(N/N=C(\C)CCO)n2)cc1`, the Activity (in [1]; with Cryptococcus neoformans [2]; in [3]; in [4]; in the assay with Cryptococcus neoformans [5]; in assay [6]) was 90% each time. The Activity in assay [7] and in assay [8] was 90% each time.

Regarding `COc1ccc(-c2csc(N/N=C/C3CCCCC3)n2)cc1`, the Activity (in assay [9]; in the assay on Cryptococcus neoformans [10]; in the assay with Cryptococcus neoformans [11]; with Cryptococcus neoformans [12]; in [13]; in assay [14]) was 80% throughout. For the same compound, the Activity (with Cryptococcus gattii; in the assay on Cryptococcus neoformans [15]; in assay [16]; in the assay on Cryptococcus neoformans [17]; in the assay on Cryptococcus neoformans [18]; in assay [19]) was 80% each time. The Activity (in assay [21]; in assay [22]; with Cryptococcus neoformans [23]; in the assay with Cryptococcus neoformans [24]; in the assay on Cryptococcus neoformans [25]) was 80% throughout. The Ratio in assay [20] is recorded as 25.64.

`C(=N\Nc1nc(-c2ccccc2)cs1)/C1CCCCC1`: the Activity (in assay [1]; in the assay on Cryptococcus neoformans [26]; in [3]; in assay [4]; with Cryptococcus neoformans [27]; in [6]) was 90% each time. In addition, the Activity (with Cryptococcus neoformans [28]; in assay [7]; in assay [8]) was 90% throughout.

Regarding `c1ccc(-c2csc(NN=C3CCCC3)n2)cc1`, the Activity (in assay [9]; in the assay with Cryptococcus neoformans [10]; with Cryptococcus neoformans [11]; in the assay with Cryptococcus neoformans [12]; in assay [13]; in assay [14]) was 80% throughout. The Activity (in the assay with Cryptococcus gattii; with Cryptococcus neoformans [15]; in [16]; with Cryptococcus neoformans [17]; in the assay with Cryptococcus neoformans [18]; in [19]) was 80% throughout. The Activity (in [21]; in [22]; with Cryptococcus neoformans [23]; with Cryptococcus neoformans [24]; in the assay with Cryptococcus neoformans [25]) was 80% in each case.

`OC(Cn1cncn1)(Cn1cncn1)c1ccc(F)cc1F` [FLUCONAZOLE]: the Activity (in assay [29]; with Cryptococcus neoformans [30]) was 80% each time. For the same compound, the Ratio in assay [20] was determined as 7.87.

Regarding `C[C@@H]1[C@H](O)[C@@H](C)/C=C/C=C/C=C/C=C/C=C/C=C/C=C/[C@H](O[C@@H]2O[C@H](C)[C@@H](O)[C@H](N)[C@@H]2O)C[C@@H]2O[C@](O)(C[C@@H](O)C[C@@H](O)[C@H](O)CC[C@@H](O)C[C@@H](O)CC(=O)O[C@H]1C)C[C@H](O)[C@H]2C(=O)O` [AMPHOTERICIN B], the Activity (in assay [31]; in the assay with Cryptococcus neoformans [32]; in [33]; in assay [34]; in assay [35]; in the assay on Cryptococcus neoformans [37]) was 90% each time. In addition, the Time in the assay with Cryptococcus neoformans [36] was found to be 2.75 h.
